Experimental data published in ChEMBL document CHEMBL1149289, “Synthesis and antibacterial activity of new poly-S-lysine-porphyrin conjugates” (J Med Chem, 2004).

Legend:
Escherichia coli [1] = test: Drug uptake per mg of protein in Escherichia coli O4 at 0.5 uM after 10 mins; assay type: ADME, organism-based; conditions: in vivo
Summary of the method: (§1)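 Bacterial suspensions (10^8 to 10^9 cells/mL in PBS) were incubated with porphyrin for 10 min in the dark at room temperature, then centrifuged. The pellet was digested in 2% aqueous SDS. Porphyrin was quantified by spectrofluorimetry and cell protein by modified Lowry assay (BSA standard). Uptake is given as nmol per mg cell protein.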

Staphylococcus aureus [2] = test: Logarithmic survival of methicillin-resistant Staphylococcus aureus 110 at 5 uM after 10 mins and irradiated with white light at the fluence rate of 50 mW/cm2 for 30 mins relative to control; assay type: functional; conditions: light or radiation study
Summary of the method: (§2)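 MRSA 110 grown aerobically at 37 °C on BHA. Stationary-phase cells were taken into BHI, washed twice in PBS and diluted to OD650 ~0.7 (10^8 to 10^9 cells/mL). Suspensions were held with photosensitizer for 10 min in the dark at room temperature, then given white light for 30 min. Cells were serially diluted, plated on BHA and counted after 16–20 h at 37 °C. Survival = cfu ÷ cfu of photosensitizer-free controls.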

Staphylococcus aureus [3] = test: Logarithmic survival of methicillin-resistant Staphylococcus aureus 110 at 0.1 uM after 10 mins and irradiated with white light at the fluence rate of 50 mW/cm2 for 15 mins relative to control; assay type: functional; conditions: light or radiation study
Summary of the method: (§3)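 S. aureus ATCC 25923 or MRSA 110 (PBS-washed, 10^8 to 10^9 cells/mL) were incubated with 0.1 μM photosensitizer for 10 min in the dark at room temperature. They were then irradiated with white light at 50 mW/cm² for varying times up to 30 min. Survival was read as cfu on BHA and divided by cfu of controls without photosensitizer.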

Staphylococcus aureus [4] = test: Drug uptake per mg of protein in methicillin-resistant Staphylococcus aureus 110 at 1 uM after 10 mins; assay type: ADME, organism-based; conditions: in vivo; summary of the method: as §1
Staphylococcus aureus [5] = test: Logarithmic survival of methicillin-resistant Staphylococcus aureus 110 at 0.1 uM after 10 mins and irradiated with white light at the fluence rate of 50 mW/cm2 for 20 mins relative to control; assay type: functional; conditions: light or radiation study; summary of the method: as §3
Staphylococcus aureus [6] = test: Drug uptake per mg of protein in methicillin-resistant Staphylococcus aureus 110 at 0.5 uM after 10 mins; assay type: ADME, organism-based; conditions: in vivo; summary of the method: as §1
Staphylococcus aureus [7] = test: Drug uptake per mg of protein in methicillin-resistant Staphylococcus aureus 110 at 2.5 uM after 10 mins; assay type: ADME, organism-based; conditions: in vivo; summary of the method: as §1
Staphylococcus aureus [8] = test: Logarithmic survival of Staphylococcus aureus ATCC 25923 at 0.1 uM after 10 mins and irradiated with white light at the fluence rate of 50 mW/cm2 for 20 mins relative to control; assay type: functional; conditions: ATCC 25923, light or radiation study; summary of the method: as §3
Staphylococcus aureus [9] = test: Logarithmic survival of methicillin-resistant Staphylococcus aureus 110 at 0.01 uM after 10 mins and irradiated with white light at the fluence rate of 50 mW/cm2 for 30 mins relative to control; assay type: functional; conditions: light or radiation study
Summary of the method: (§4)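 Strains grown aerobically at 37 °C on brain heart agar; stationary-phase cells washed twice in PBS and adjusted to OD650 ca. 0.7 (10^8 to 10^9 cells/mL). Cells incubated with photosensitizer at various concentrations for 10 min in the dark at room temperature, then irradiated with white light at 50 mW/cm² for 30 min. Survivors counted as cfu on BHA after 16–20 h at 37 °C, expressed relative to no-photosensitizer controls. Dark controls were run without irradiation.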

[10] = Photostability after irradiation with white light at the fluence rate of 50 mW/cm2 for 30 mins; assay type: ADME; conditions: read-out: Stability
Staphylococcus aureus [11] = test: Drug uptake per mg of protein in Staphylococcus aureus ATCC 25923 at 10 uM after 10 mins; assay type: ADME, organism-based; conditions: in vivo; summary of the method: as §1
Staphylococcus aureus [12] = test: Logarithmic survival of methicillin-resistant Staphylococcus aureus 110 at 0.1 uM after 10 mins and irradiated with white light at the fluence rate of 50 mW/cm2 for 10 mins relative to control; assay type: functional; conditions: light or radiation study; summary of the method: as §3
Escherichia coli [13] = test: Drug uptake per mg of protein in Escherichia coli O4 at 1 uM after 10 mins; assay type: ADME, organism-based; conditions: in vivo; summary of the method: as §1
Staphylococcus aureus [14] = test: Logarithmic survival of Staphylococcus aureus ATCC 25923 at 0.1 uM after 10 mins and irradiated with white light at the fluence rate of 50 mW/cm2 for 15 mins relative to control; assay type: functional; conditions: ATCC 25923, light or radiation study; summary of the method: as §3
Escherichia coli [15] = test: Logarithmic survival of Escherichia coli O4 at 0.1 uM after 10 mins and irradiated with white light at the fluence rate of 50 mW/cm2 for 30 mins relative to control; assay type: functional; conditions: O4, light or radiation study; summary of the method: as §4
Escherichia coli [16] = test: Logarithmic survival of Escherichia coli O4 at 5 uM after 10 mins and irradiated with white light at the fluence rate of 50 mW/cm2 for 30 mins relative to control; assay type: functional; conditions: O4, light or radiation study; summary of the method: as §4
Staphylococcus aureus [17] = test: Drug uptake per mg of protein in methicillin-resistant Staphylococcus aureus 110 at 5 uM after 10 mins; assay type: ADME, organism-based; conditions: in vivo; summary of the method: as §1
Staphylococcus aureus [18] = test: Logarithmic survival of methicillin-resistant Staphylococcus aureus 110 at 0.25 uM after 10 mins and irradiated with white light at the fluence rate of 50 mW/cm2 for 30 mins relative to control; assay type: functional; conditions: light or radiation study; summary of the method: as §2
Escherichia coli [19] = test: Logarithmic survival of Escherichia coli O4 at 2.5 uM after 10 mins and irradiated with white light at the fluence rate of 50 mW/cm2 for 30 mins relative to control; assay type: functional; conditions: O4, light or radiation study; summary of the method: as §4
Staphylococcus aureus [20] = test: Logarithmic survival of methicillin-resistant Staphylococcus aureus 110 at 0.1 uM after 10 mins and irradiated with white light at the fluence rate of 50 mW/cm2 for 5 mins relative to control; assay type: functional; conditions: light or radiation study; summary of the method: as §3
Staphylococcus aureus [21] = test: Logarithmic survival of Staphylococcus aureus ATCC 25923 at 0.1 uM after 10 mins and irradiated with white light at the fluence rate of 50 mW/cm2 relative to control; assay type: functional; conditions: ATCC 25923, light or radiation study; summary of the method: as §3
Staphylococcus aureus [22] = test: Logarithmic survival of Staphylococcus aureus ATCC 25923 at 0.01 uM after 10 mins and irradiated with white light at the fluence rate of 50 mW/cm2 for 30 mins relative to control; assay type: functional; conditions: ATCC 25923, light or radiation study; summary of the method: as §4
Staphylococcus aureus [23] = test: Logarithmic survival of Staphylococcus aureus ATCC 25923 at 0.1 uM after 10 mins and irradiated with white light at the fluence rate of 50 mW/cm2 for 5 mins relative to control; assay type: functional; conditions: ATCC 25923, light or radiation study; summary of the method: as §3
Staphylococcus aureus [24] = test: Drug uptake per mg of protein in Staphylococcus aureus ATCC 25923 at 1 uM after 10 mins; assay type: ADME, organism-based; conditions: in vivo; summary of the method: as §1
[25] = Photostability after irradiation with white light at the fluence rate of 50 mW/cm2 for 20 mins; assay type: ADME; conditions: read-out: Stability
Escherichia coli [26] = test: Drug uptake per mg of protein in Escherichia coli O4 at 2.5 uM after 10 mins; assay type: ADME, organism-based; conditions: in vivo; summary of the method: as §1
Staphylococcus aureus [27] = test: Logarithmic survival of Staphylococcus aureus ATCC 25923 at 2.5 uM after 10 mins and irradiated with white light at the fluence rate of 50 mW/cm2 for 30 mins relative to control; assay type: functional; conditions: ATCC 25923, light or radiation study; summary of the method: as §4
Staphylococcus aureus [28] = test: Drug uptake per mg of protein in methicillin-resistant Staphylococcus aureus 110 at 10 uM after 10 mins; assay type: ADME, organism-based; conditions: in vivo; summary of the method: as §1
Staphylococcus aureus [29] = test: Logarithmic survival of methicillin-resistant Staphylococcus aureus 110 at 0.5 uM after 10 mins and irradiated with white light at the fluence rate of 50 mW/cm2 for 30 mins relative to control; assay type: functional; conditions: light or radiation study; summary of the method: as §2
Escherichia coli [30] = test: Logarithmic survival of Escherichia coli O4 at 0.5 uM after 10 mins and irradiated with white light at the fluence rate of 50 mW/cm2 for 30 mins relative to control; assay type: functional; conditions: O4, light or radiation study; summary of the method: as §4
[31] = Photostability after irradiation with white light at the fluence rate of 50 mW/cm2 for 3 mins; assay type: ADME; conditions: read-out: Stability

Structure (SMILES)	Drug uptake (Escherichia coli [1]) [nmol/mg]	survival at 5 µM (Staphylococcus aureus [2])	survival at 0.1 µM (Staphylococcus aureus [3])	Drug uptake (Staphylococcus aureus [4]) [nmol/mg]	survival at 0.1 µM (Staphylococcus aureus [5])	Drug uptake (Staphylococcus aureus [6]) [nmol/mg]	Drug uptake (Staphylococcus aureus [7]) [nmol/mg]	survival at 0.1 µM (Staphylococcus aureus [8])	log survival at 0.01 µM (Staphylococcus aureus [9]) [log10 %]	remaining at 0.5 h [10] [%]	Drug uptake (Staphylococcus aureus [11]) [nmol/mg]	survival at 0.1 µM (Staphylococcus aureus [12])	Drug uptake (Escherichia coli [13]) [nmol/mg]	survival at 0.1 µM (Staphylococcus aureus [14])	survival at 0.1 µM (Escherichia coli [15])	survival at 5 µM (Escherichia coli [16])	Drug uptake (Staphylococcus aureus [17]) [nmol/mg]	survival at 0.25 µM (Staphylococcus aureus [18]) [%]	survival at 2.5 µM (Escherichia coli [19])	survival at 0.1 µM (Staphylococcus aureus [20])	further results
C[n+]1ccc(-c2c3nc(c(-c4cc[n+](C)cc4)c4ccc([nH]4)c(-c4cc[n+](C)cc4)c4nc(c(-c5ccc(C(=O)O)cc5)c5ccc2[nH]5)C=C4)C=C3)cc1.[I-].[I-].[I-]	1.29	-2.29	1.82	5.43	1.79	2.08	7.69	-2.12	2	67	17	1.7	2.47	-1.17	1.57	-2.57	11.8	1.68	-0.46	1.87	survival at 0.1 µM (Staphylococcus aureus [21]): 0.82; survival at 0.01 µM (Staphylococcus aureus [22]): 2; survival at 0.1 µM (Staphylococcus aureus [23]): -0.28; Drug uptake (Staphylococcus aureus [24]): 3.71 nmol/mg; remaining at 20 min [25]: 72%; Drug uptake (Escherichia coli [26]): 3.47 nmol/mg; survival at 2.5 µM (Staphylococcus aureus [27]): -2%; Drug uptake (Staphylococcus aureus [28]): 18 nmol/mg; survival at 0.5 µM (Staphylococcus aureus [29]): 1.33%; survival at 0.5 µM (Escherichia coli [30]): 1.52; remaining at 0.05 h [31]: 86%
O=C(O)c1ccc(-c2c3nc(c(-c4ccncc4)c4ccc([nH]4)c(-c4ccncc4)c4nc(c(-c5ccncc5)c5ccc2[nH]5)C=C4)C=C3)cc1 [PORPHIRIN]	4.16	-3.07	0.26	15	-0.6	5.5	47	-3	2	85	187	0.98	7.65	-2.48	2	1.6	143	-1.39	1.65	1.61	survival at 0.1 µM (Staphylococcus aureus [21]): 1.91; survival at 0.01 µM (Staphylococcus aureus [22]): 2; survival at 0.1 µM (Staphylococcus aureus [23]): -0.85; Drug uptake (Staphylococcus aureus [24]): 7.7 nmol/mg; remaining at 20 min [25]: 90%; Drug uptake (Escherichia coli [26]): 35.3 nmol/mg; survival at 2.5 µM (Staphylococcus aureus [27]): -3.3%; Drug uptake (Staphylococcus aureus [28]): 342 nmol/mg; survival at 0.5 µM (Staphylococcus aureus [29]): -1.58%; survival at 0.5 µM (Escherichia coli [30]): 1.46; remaining at 0.05 h [31]: 97%
